Measurements published in ChEMBL document CHEMBL5705886, “GSK1070916, a potent Aurora B/C kinase inhibitor with broad antitumor activity in tissue culture cells and human tumor xenograft models” (Mol Cancer Ther, 2009).
The source made the active and inactive calls. No cut-off for these calls is given here.

Experiments:
[1] = system: COLO 205; test: Antiproliferative activity against human COLO 205 cells assessed as inhibition of cell viability measured for 6 to 7 days by cell titer glo assay; format: functional, cell-based
Method in brief: (§1)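 Tumor lines plated in recommended growth media, overnight at 37°C, 5% CO2, then given serial dilutions; a T=0 plate read with CellTiter-Glo at dosing. After 6–7 d of exposure, viability read by CellTiter-Glo luminescence. No-cell wells subtracted, data expressed as % of DMSO control.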

[2] = Antiproliferative activity against human RKOE6 cells assessed as inhibition of cell viability measured for 6 to 7 days by cell titer glo assay; format: functional, cell-based
Method in brief: (§2)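 Cells seeded in recommended growth medium, held overnight at 37°C in 5% CO2, then exposed to serial dilutions of inhibitor for 6–7 d. A time-zero plate was read with CellTiter-Glo at dosing. Luminescent viability read at the end. No-cell wells subtracted as background, data expressed as percent of DMSO control.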

[3] = system: LoVo; test: Antiproliferative activity against human LoVo cells assessed as inhibition of cell viability measured for 6 to 7 days by cell titer glo assay; format: functional, cell-based
Method in brief: (§3)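 Cells seeded in recommended growth medium, incubated overnight at 37°C in 5% CO2, then exposed to serial dilutions of inhibitor for 6–7 d. A parallel plate was read with CellTiter-Glo at compound addition as a T=0 value. The luminescent viability readout had no-cell background subtracted and was expressed as % of DMSO control.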

[4] = system: COLO-320-HSR; test: Antiproliferative activity against human COLO 320HSR cells assessed as inhibition of cell viability measured for 6 to 7 days by cell titer glo assay; format: functional, cell-based; method in brief: as §1
[5] = system: NCI-H630; test: Antiproliferative activity against human NCI-H630 cells assessed as inhibition of cell viability measured for 6 to 7 days by cell titer glo assay; format: functional, cell-based; method in brief: as §2
[6] = system: OVCAR-4; test: Antiproliferative activity against human OVCAR-4 cells assessed as inhibition of cell viability measured for 6 to 7 days by cell titer glo assay; format: functional, cell-based; method in brief: as §2
[7] = system: PC-3; test: Antiproliferative activity against human PC-3 cells assessed as inhibition of cell viability measured for 6 to 7 days by cell titer glo assay; format: functional, cell-based; method in brief: as §2
[8] = system: SW 954; test: Antiproliferative activity against human SW 954 cells assessed as inhibition of cell viability measured for 6 to 7 days by cell titer glo assay; format: functional, cell-based; method in brief: as §2
[9] = system: NCI-H1299; test: Antiproliferative activity against human NCI-H1299 cells assessed as inhibition of cell viability measured for 6 to 7 days by cell titer glo assay; format: functional, cell-based; method in brief: as §3
[10] = system: SU-DHL10; test: Antiproliferative activity against human SU-DHL-10 cells assessed as inhibition of cell viability measured for 6 to 7 days by cell titer glo assay; format: functional, cell-based; method in brief: as §2
[11] = system: ST486; test: Antiproliferative activity against human ST486 cells assessed as inhibition of cell viability measured for 6 to 7 days by cell titer glo assay; format: functional, cell-based; method in brief: as §2
[12] = system: NAMALVA; test: Antiproliferative activity against human NAMALWA cells assessed as inhibition of cell viability measured for 6 to 7 days by cell titer glo assay; format: functional, cell-based; method in brief: as §3
[13] = system: P3HR-1; test: Antiproliferative activity against human P3HR-1 cells assessed as inhibition of cell viability measured for 6 to 7 days by cell titer glo assay; format: functional, cell-based; method in brief: as §2
[14] = Antiproliferative activity against human 1A2 cells assessed as inhibition of cell viability measured for 6 to 7 days by cell titer glo assay; format: functional, cell-based; method in brief: as §1
[15] = Antiproliferative activity against human HS-Sultan cells assessed as inhibition of cell viability measured for 6 to 7 days by cell titer glo assay; format: functional, cell-based; method in brief: as §3
[16] = system: HD-MY-Z; test: Antiproliferative activity against human HD-MY-Z cells assessed as inhibition of cell viability measured for 6 to 7 days by cell titer glo assay; format: functional, cell-based; method in brief: as §1
[17] = system: RPMI-6666; test: Antiproliferative activity against human RPMI-6666 cells assessed as inhibition of cell viability measured for 6 to 7 days by cell titer glo assay; format: functional, cell-based; method in brief: as §2
[18] = Antiproliferative activity against human Tanoue cells assessed as inhibition of cell viability measured for 6 to 7 days by cell titer glo assay; format: functional, cell-based; method in brief: as §2
[19] = Antiproliferative activity against human PLB-985 cells assessed as inhibition of cell viability measured for 6 to 7 days by cell titer glo assay; format: functional, cell-based; method in brief: as §2
[20] = system: KCL-22; test: Antiproliferative activity against human KCL-22 cells assessed as inhibition of cell viability measured for 6 to 7 days by cell titer glo assay; format: functional, cell-based; method in brief: as §3
[21] = system: MOLT-4; test: Antiproliferative activity against human MOLT-4 cells assessed as inhibition of cell viability measured for 6 to 7 days by cell titer glo assay; format: functional, cell-based; method in brief: as §3
[22] = system: CCRF-CEM; test: Antiproliferative activity against human CCRF-CEM cells assessed as inhibition of cell viability measured for 6 to 7 days by cell titer glo assay; format: functional, cell-based; method in brief: as §1
[23] = system: HuT78; test: Antiproliferative activity against human HuT78 cells assessed as inhibition of cell viability measured for 6 to 7 days by cell titer glo assay; format: functional, cell-based; method in brief: as §3
[24] = system: HH; test: Antiproliferative activity against human HH cells assessed as inhibition of cell viability measured for 6 to 7 days by cell titer glo assay; format: functional, cell-based; method in brief: as §3
[25] = Antiproliferative activity against human MEC-1 cells assessed as inhibition of cell viability measured for 6 to 7 days by cell titer glo assay; format: functional, cell-based; conditions: MEC1; method in brief: as §3
[26] = system: A549; test: Effect on cell cycle distribution in human A549 cells assessed as increase in sub-2N DNA content at 2 to 5000 nM incubated for 24 to 72 hrs by flow cytometry based analysis; format: functional; conditions: dose 2-5000 nM, time 24-72 hrs
[27] = Toxicity in SCID nude mouse xenografted with human A549 cells assessed as drug tolerance at 25 to 100 mg/kg, ip administered once daily for 5 consecutive days with 2 days off scheduled for 3 cycles measured upto 60 days; format: organism-based; conditions: in vivo, 1440 h, dose 25-100 mg/kg, time 60 day
[28] = Toxicity in SCID nude mouse xenografted with human K562 cells assessed as drug tolerance at 100 mg/kg, ip administered once daily for 5 consecutive days with 2 days off scheduled for 3 cycles measured upto 60 days; format: organism-based; conditions: in vivo, 1440 h, time < 60 day
[29] = Toxicity in SCID nude mouse xenografted with human A549 cells assessed as body weight loss at 25 to 100 mg/kg, ip administered once daily for 5 consecutive days with 2 days off scheduled for 3 cycles measured upto 60 days relative to control; format: organism-based; conditions: in vivo, 1440 h, dose 25-100 mg/kg, time < 60 day
[30] = Toxicity in SCID nude mouse xenografted with human K562 cells assessed as body weight loss at 100 mg/kg, ip administered once daily for 5 consecutive days with 2 days off scheduled for 3 cycles measured upto 60 days; format: organism-based; conditions: in vivo, 1440 h, time < 60 day

CCn1cc(-c2ccnc3[nH]c(-c4cccc(CN(C)C)c4)cc23)c(-c2ccc(NC(=O)N(C)C)cc2)n1 [GSK-1070916]
EC50 [1]: 7 nM
EC50 [2]: 7 nM
EC50 [3]: 7 nM
EC50 [4]: 92 nM
EC50 [5]: 127 nM
EC50 [6]: 11 nM
EC50 [7]: 11 nM
EC50 [8]: 11 nM
EC50 [9]: 23 nM
EC50 [10]: 15 nM
EC50 [11]: 2 nM
EC50 [12]: 6 nM
EC50 [13]: 8 nM
EC50 [14]: 9 nM
EC50 [15]: 14 nM
EC50 [16]: 4 nM
EC50 [17]: 10 nM
EC50 [18]: 1480 nM
EC50 [19]: 1 nM
EC50 [20]: 5 nM
EC50 [21]: 3 nM
EC50 [22]: 7 nM
EC50 [23]: 14 nM
EC50 [24]: 18 nM
EC50 [25]: 10 nM
Activity [26]: Active
Activity [27]: Non-Toxic
Activity [28]: Toxic
Activity [29]: < 15%
Activity [30]: Toxic
